Key:
Cannabinoid receptor 2 = Cannabinoid receptor 2 (Homo sapiens, UniProt P34972); test: Binding affinity at the CB2 receptor
Cannabinoid receptor 1 = Cannabinoid receptor 1 (Homo sapiens, UniProt P21554); test: Binding affinity at the CB1 receptor
Rattus norvegicus [1] = test: Reduction in food intake in SD rat at 18 hrs after administration of 0.3 mg/kg, po; assay type: functional, Sprague-Dawley; parameters: scale not given: the % may be the effect or the level left
In short: (§1)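 Diet-induced obese Sprague–Dawley rats, six per treatment group, dosed orally with the compound in 10% Tween 80 in water 30–60 min before dark onset. Food cups weighed every 5 min in an automated system over the 18 h after dosing. Overnight body weight change also recorded. Suppression is expressed relative to vehicle-treated controls.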

[2] = Half life in Beagle dog; assay type: ADME, organism-based, Canis lupus familiaris; details: in vivo
[3] = Half life in C57BL/6 mouse; assay type: ADME, organism-based; details: in vivo
Mus musculus [4] = test: Reduction in food intake in wild type C57BL/6 mice at 2 hrs after administration of 10 mg/kg, po; assay type: functional; parameters: scale not given: the % may be the effect or the level left
In short: (§2)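 Ad libitum fed 12-week-old male C57BL/6 mice, n = 12 per group, given the compound orally at 1, 3 or 10 mpk in 0.225% methylcellulose/10% Tween 80 about 30 min before the dark phase. Food intake measured at 2 h and overnight. Overnight (18 h) body weight gain recorded and compared with vehicle.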

Rattus norvegicus [5] = test: Reduction in food intake in SD rat at 18 hrs after administration of 3.0 mg/kg, po; assay type: functional, Sprague-Dawley; parameters: scale not given: the % may be the effect or the level left; in short: as §1
[6] = Rat brain to plasma ratio at 4 hrs post iv dosing; assay type: ADME, organism-based; details: Sprague-Dawley
In short: (§3)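 Sprague–Dawley rats were dosed intravenously as part of a pharmacokinetic profile. Brain and plasma concentrations were sampled at 0.25 h and at 4 h post-dose and expressed as a brain-to-plasma ratio.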

[7] = Half life in rhesus macaque; assay type: ADME, organism-based, Macaca mulatta; details: rhesus monkey, in vivo
[8] = Half life in Sprague-Dawley rat; assay type: ADME, organism-based; details: in vivo
[9] = Plasma clearance in Beagle dog; assay type: ADME, organism-based, Canis lupus familiaris
[10] = Oral bioavailability in Sprague-Dawley rat; assay type: ADME, organism-based; details: in vivo
Rattus norvegicus [11] = test: Reduction in food intake in SD rat at 18 hrs after administration of 1.0 mg/kg, po; assay type: functional, Sprague-Dawley; parameters: scale not given: the % may be the effect or the level left; in short: as §1
[12] = Oral bioavailability in C57BL/6 mouse; assay type: ADME, organism-based; details: in vivo
[13] = Oral bioavailability in Beagle dog; assay type: ADME, organism-based, Canis lupus familiaris; details: in vivo
[14] = Plasma clearance in Sprague-Dawley rat; assay type: ADME, organism-based
[15] = Plasma clearance in C57BL/6 mouse; assay type: ADME, organism-based
[16] = Plasma clearance in rhesus macaque; assay type: ADME, organism-based, Macaca mulatta; details: rhesus monkey
[17] = Oral bioavailability in rhesus macaque; assay type: ADME, organism-based, Macaca mulatta; details: rhesus monkey, in vivo
Mus musculus [18] = test: Reduction in body weight overnight (18 hrs) in wild type C57BL/6 mice at 10 mg/kg; assay type: functional; parameters: scale not given: the % may be the effect or the level left; in short: as §2
[19] = Rat brain to plasma ratio at 0.25 hrs post iv dosing; assay type: ADME, organism-based; details: Sprague-Dawley; in short: as §3

Cannabinoid receptor 1, sequence (P21554 whole entry): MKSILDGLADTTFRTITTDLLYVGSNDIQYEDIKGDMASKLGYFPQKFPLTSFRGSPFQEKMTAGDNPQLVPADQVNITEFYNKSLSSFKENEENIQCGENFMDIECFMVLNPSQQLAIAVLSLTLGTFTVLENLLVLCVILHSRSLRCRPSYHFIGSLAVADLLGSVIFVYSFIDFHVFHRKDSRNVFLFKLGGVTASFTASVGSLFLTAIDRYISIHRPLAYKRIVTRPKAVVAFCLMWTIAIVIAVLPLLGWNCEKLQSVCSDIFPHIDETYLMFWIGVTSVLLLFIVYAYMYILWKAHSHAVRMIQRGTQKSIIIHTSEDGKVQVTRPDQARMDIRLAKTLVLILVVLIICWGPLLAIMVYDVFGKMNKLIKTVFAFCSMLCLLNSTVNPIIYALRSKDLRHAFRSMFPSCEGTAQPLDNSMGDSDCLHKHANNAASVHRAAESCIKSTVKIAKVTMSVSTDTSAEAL
Cannabinoid receptor 2, sequence (P34972 whole entry): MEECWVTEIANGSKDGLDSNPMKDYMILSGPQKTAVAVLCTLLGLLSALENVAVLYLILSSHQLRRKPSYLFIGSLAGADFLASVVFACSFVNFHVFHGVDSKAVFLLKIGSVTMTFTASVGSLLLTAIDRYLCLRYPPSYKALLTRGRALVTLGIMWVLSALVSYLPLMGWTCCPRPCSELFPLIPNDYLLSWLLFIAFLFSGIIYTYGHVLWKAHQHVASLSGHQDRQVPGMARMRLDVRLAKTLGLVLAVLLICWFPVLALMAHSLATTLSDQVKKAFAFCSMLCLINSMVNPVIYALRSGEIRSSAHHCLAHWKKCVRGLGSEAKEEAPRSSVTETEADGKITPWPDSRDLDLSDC

Compound	IC50 (Cannabinoid receptor 2) [nM]	IC50 (Cannabinoid receptor 1) [nM]	other results
CC(=O)Nc1c(N(C)C)c(=O)n(C)c2nc(-c3ccc(Cl)cc3Cl)c(-c3ccc(Cl)cc3)cc12	2500	20	–
CC(=O)Nc1c(C(C)=O)c(=O)n(C)c2nc(-c3ccc(Cl)cc3Cl)c(-c3ccc(Cl)cc3)cc12 [NAPHTHYRIDINONE]	4100	–	Activity (Rattus norvegicus [1]): 22%; half-life [2]: > 24 h; half-life [3]: > 8 h; Activity (Mus musculus [4]): 49%; Activity (Rattus norvegicus [5]): 68%; Kp at 4 h [6]: 2.7; half-life [7]: 22 h; half-life [8]: > 8 h; clearance [9]: 4.4 mL/min/kg; bioavailability [10]: 93%; Activity (Rattus norvegicus [11]): 39%; bioavailability [12]: 70%; bioavailability [13]: 100%; clearance [14]: 12 mL/min/kg; clearance [15]: 13.9 mL/min/kg; clearance [16]: 1.4 mL/min/kg; bioavailability [17]: 96%; Activity (Mus musculus [18]): 88%; Kp at 0.25 h [19]: 0.9
CC(=O)c1c(NC(=O)CO)c2cc(-c3ccc(Cl)cc3)c(-c3ccc(Cl)cc3Cl)nc2n(C)c1=O	3600	46	–
CC(=O)Nc1c(C(C)C)c(=O)n(C)c2nc(-c3ccc(Cl)cc3Cl)c(-c3ccc(Cl)cc3)cc12	5400	15	–
COCCn1c(=O)c(C(C)=O)c(NC(C)=O)c2cc(-c3ccc(Cl)cc3)c(-c3ccc(Cl)cc3Cl)nc21	1800	3.7	–
COCC(=O)Nc1c(C(C)=O)c(=O)n(C)c2nc(-c3ccc(Cl)cc3Cl)c(-c3ccc(Cl)cc3)cc12	3200	24	–
CC(=O)Nc1c(C(C)=O)c(=O)n(Cc2ccccc2)c2nc(-c3ccc(Cl)cc3Cl)c(-c3ccc(Cl)cc3)cc12	5100	2.3	–
CC(=O)Nc1c(C(C)=O)c(=O)n(CC(C)C)c2nc(-c3ccc(Cl)cc3Cl)c(-c3ccc(Cl)cc3)cc12	6200	2.3	–

Now those with a lower IC50 (Cannabinoid receptor 2), led by results:

IC50 (Cannabinoid receptor 2) [nM]	IC50 (Cannabinoid receptor 1) [nM]	Compound	other results
1500	32	CC(=O)Nc1c(C(C)=O)c(=O)n(CCO)c2nc(-c3ccc(Cl)cc3Cl)c(-c3ccc(Cl)cc3)cc12	–
1500	26	CC(=O)Nc1c(C)c(=O)n(C)c2nc(-c3ccc(Cl)cc3Cl)c(-c3ccc(Cl)cc3)cc12	–
1400	5.2	CC(=O)Nc1c(C(C)=O)c(=O)n(CC2CCCO2)c2nc(-c3ccc(Cl)cc3Cl)c(-c3ccc(Cl)cc3)cc12 (centres undefined)	–
1400	77	CC(=O)Nc1c(C(C)=O)c(=O)[nH]c2nc(-c3ccc(Cl)cc3Cl)c(-c3ccc(Cl)cc3)cc12	–
1400	55	CC(=O)c1c(C)c2cc(-c3ccc(Cl)cc3)c(-c3ccc(Cl)cc3Cl)nc2n(C)c1=O	–
1400	96	CC(=O)c1c(N(C)C)c2cc(-c3ccc(Cl)cc3)c(-c3ccc(Cl)cc3Cl)nc2n(C)c1=O	–
1100	120	CC(=O)c1c(N)c2cc(-c3ccc(Cl)cc3)c(-c3ccc(Cl)cc3Cl)nc2n(C)c1=O	–
1100	24	COc1c(NC(C)=O)c2cc(-c3ccc(Cl)cc3)c(-c3ccc(Cl)cc3Cl)nc2n(C)c1=O	–
720	35	CC(=O)Nc1c(C#N)c(=O)n(C)c2nc(-c3ccc(Cl)cc3Cl)c(-c3ccc(Cl)cc3)cc12	–
380	110	CC(=O)Nc1cc(=O)n(C)c2nc(-c3ccc(Cl)cc3Cl)c(-c3ccc(Cl)cc3)cc12	–
